# Reference: ChEMBL document CHEMBL1177757, “C(2)-Symmetric azobenzene-amino acid conjugates and their inhibition of Subtilisin Kexin Isozyme-1” (Bioorg Med Chem Lett, 2010)
# Key:
# [1] = molecular target: T1, Membrane-bound transcription factor site-1 protease (Homo sapiens, UniProt Q14703); assay: Inhibition of human recombinant soluble Kexin isozyme 1
# T1 sequence (Q14703 whole entry): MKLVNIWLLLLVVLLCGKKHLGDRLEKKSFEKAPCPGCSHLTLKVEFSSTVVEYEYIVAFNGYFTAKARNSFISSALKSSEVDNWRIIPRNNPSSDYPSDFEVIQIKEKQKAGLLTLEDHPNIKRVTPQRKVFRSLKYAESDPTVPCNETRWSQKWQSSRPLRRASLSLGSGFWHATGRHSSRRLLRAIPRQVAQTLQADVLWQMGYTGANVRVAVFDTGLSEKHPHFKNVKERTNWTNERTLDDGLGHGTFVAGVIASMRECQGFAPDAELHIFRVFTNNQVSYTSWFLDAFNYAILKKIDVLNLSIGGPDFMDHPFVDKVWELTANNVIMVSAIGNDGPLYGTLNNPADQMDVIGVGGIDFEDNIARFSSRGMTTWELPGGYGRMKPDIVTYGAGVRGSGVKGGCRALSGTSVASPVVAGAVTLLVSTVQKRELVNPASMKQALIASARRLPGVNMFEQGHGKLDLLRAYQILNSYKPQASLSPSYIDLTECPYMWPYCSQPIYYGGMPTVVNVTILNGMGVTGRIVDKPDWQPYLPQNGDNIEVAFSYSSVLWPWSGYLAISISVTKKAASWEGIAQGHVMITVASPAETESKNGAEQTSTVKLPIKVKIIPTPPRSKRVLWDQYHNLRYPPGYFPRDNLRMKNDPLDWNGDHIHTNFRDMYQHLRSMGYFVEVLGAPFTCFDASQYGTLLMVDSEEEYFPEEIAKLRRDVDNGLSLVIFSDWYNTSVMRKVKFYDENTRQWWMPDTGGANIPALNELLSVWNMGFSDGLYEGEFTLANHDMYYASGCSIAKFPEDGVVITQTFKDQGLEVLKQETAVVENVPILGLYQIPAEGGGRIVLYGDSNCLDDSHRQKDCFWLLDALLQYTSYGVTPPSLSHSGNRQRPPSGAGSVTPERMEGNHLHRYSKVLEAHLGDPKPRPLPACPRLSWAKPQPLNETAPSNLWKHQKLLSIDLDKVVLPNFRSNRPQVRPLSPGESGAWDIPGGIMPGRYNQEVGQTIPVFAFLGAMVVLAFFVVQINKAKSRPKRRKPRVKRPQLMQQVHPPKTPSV
# In short: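 Recombinant soluble human SKI-1 (activity normalized to 10 pmol Abz-peptide released per µL per h, 37 °C). Only the E-form was tested, at varying concentrations, with quenched fluorogenic Abz-Q-GPC251–263-Tyx substrate in Tris/Mes/2 mM CaCl2 buffer at 37 °C. RFU (ex 320/em 420 nm) were read from 0–6 h and converted to cleavage rates. Ki came from Dixon plots at 0.1, 0.05 and 0.025 mM substrate.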
# [2] = Chemical stability assessed as half life of degradation; format: physicochemical
# In short: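 Z-isomer formed by long-wavelength UV irradiation, then its thermal reisomerization to the E-form followed. First-order rate constant (h⁻¹) and Z-isomer half-life (h) derived.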
smiles,measurement,setting,value
CC(C)[C@H](NC(=O)COc1ccccc1/N=N/c1ccccc1OCC(=O)N[C@H](C(=O)OCc1ccccc1)C(C)C)C(=O)OCc1ccccc1,Ki,[1],125 µM
same,half-life,[2],31.5 h
O=C(COc1ccccc1/N=N/c1ccccc1OCC(=O)N[C@@H](Cc1ccccc1)C(=O)OCc1ccccc1)N[C@@H](Cc1ccccc1)C(=O)OCc1ccccc1,Ki,[1],11.8 µM
same,half-life,[2],69.3 h
O=C(COc1ccccc1/N=N/c1ccccc1OCC(=O)NCC(=O)OCc1ccccc1)NCC(=O)OCc1ccccc1,half-life,[2],77 h
O=C(COc1ccccc1/N=N/c1ccccc1OCC(=O)N[C@@H](Cc1ccccc1)C(=O)O)N[C@@H](Cc1ccccc1)C(=O)O,Ki,[1],225 µM
O=C(COc1ccccc1/N=N/c1ccccc1OCC(=O)N[C@@H](Cc1ccccc1)C(=O)N[C@@H](Cc1ccccc1)C(=O)O)N[C@@H](Cc1ccccc1)C(=O)N[C@@H](Cc1ccccc1)C(=O)O,Ki,[1],140 µM
O=C(COc1ccccc1/N=N/c1ccccc1OCC(=O)N[C@@H](Cc1ccccc1)C(=O)N[C@@H](Cc1ccccc1)C(=O)OCc1ccccc1)N[C@@H](Cc1ccccc1)C(=O)N[C@@H](Cc1ccccc1)C(=O)OCc1ccccc1,half-life,[2],28.9 h
O=C(O)CNC(=O)COc1ccccc1/N=N/c1ccccc1OCC(=O)NCC(=O)O,Ki,[1],265 µM
CC(C)[C@H](NC(=O)COc1ccccc1/N=N/c1ccccc1OCC(=O)N[C@H](C(=O)O)C(C)C)C(=O)O,Ki,[1],75 µM
